Measurements as given in ChEMBL document CHEMBL3259538, “Identification of the stereochemical requirements in the 4-aryl-2-cycloalkylidenhydrazinylthiazole scaffold for the design of selective human monoamine oxidase B inhibitors” (Bioorg Med Chem, 2014).
pIC50: −log10 of the molar value.

Legend:
[1] = target: T1, Amine oxidase [flavin-containing] A (Homo sapiens, UniProt P21397); test: Inhibition of human recombinant MAO-A expressed in baculovirus-infected BTI-TN-5B1-4 cell microsomes assessed as decrease in H2O2 production using p-tyramine as substrate preincubated for 15 mins by Amplex Red reagent based fluorimetric method
T1 sequence (P21397 whole entry): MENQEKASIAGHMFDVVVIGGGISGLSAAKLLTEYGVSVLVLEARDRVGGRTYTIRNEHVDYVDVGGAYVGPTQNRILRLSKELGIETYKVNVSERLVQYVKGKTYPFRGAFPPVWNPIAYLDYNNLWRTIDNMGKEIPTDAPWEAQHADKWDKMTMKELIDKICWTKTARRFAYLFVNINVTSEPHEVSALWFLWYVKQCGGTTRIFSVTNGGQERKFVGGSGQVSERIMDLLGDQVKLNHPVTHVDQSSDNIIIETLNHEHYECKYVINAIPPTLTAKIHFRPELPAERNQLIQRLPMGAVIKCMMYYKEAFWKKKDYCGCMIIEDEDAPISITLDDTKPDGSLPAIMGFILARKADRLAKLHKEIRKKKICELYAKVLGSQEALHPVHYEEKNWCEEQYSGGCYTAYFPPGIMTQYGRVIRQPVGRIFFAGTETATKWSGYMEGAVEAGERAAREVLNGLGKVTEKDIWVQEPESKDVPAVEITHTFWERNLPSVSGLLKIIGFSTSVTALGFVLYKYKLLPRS

[2] = target: T2, Amine oxidase [flavin-containing] B (Homo sapiens, UniProt P27338); test: biochemical; type: cell-based, BTI-TN-5B1-4
T2 sequence (P27338 whole entry): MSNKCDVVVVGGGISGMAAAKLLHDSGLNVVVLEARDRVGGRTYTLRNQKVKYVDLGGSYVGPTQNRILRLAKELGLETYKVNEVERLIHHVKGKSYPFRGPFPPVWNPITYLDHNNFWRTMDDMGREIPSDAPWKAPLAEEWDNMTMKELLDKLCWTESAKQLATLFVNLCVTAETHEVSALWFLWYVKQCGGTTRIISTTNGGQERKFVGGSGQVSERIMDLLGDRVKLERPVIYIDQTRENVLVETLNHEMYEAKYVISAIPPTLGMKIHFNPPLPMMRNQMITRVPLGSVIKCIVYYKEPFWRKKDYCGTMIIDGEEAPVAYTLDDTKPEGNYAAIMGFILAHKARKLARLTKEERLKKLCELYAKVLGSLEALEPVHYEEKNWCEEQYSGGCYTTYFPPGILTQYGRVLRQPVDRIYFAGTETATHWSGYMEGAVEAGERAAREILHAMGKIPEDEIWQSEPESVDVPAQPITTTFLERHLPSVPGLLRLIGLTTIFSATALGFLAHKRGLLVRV

[3] = test system: BTI-TN-5B1-4; test: Selectivity index, ratio of IC50 for human recombinant MAO-A expressed in baculovirus-infected BTI-TN-5B1-4 cell microsomes to IC50 for human recombinant MAO-B expressed in baculovirus-infected BTI-TN-5B1-4 cell microsomes
[4] = target: T1, Amine oxidase [flavin-containing] A; test: Inhibition of human recombinant MAO-A expressed in baculovirus-infected BTI-TN-5B1-4 cell microsomes assessed as decrease in H2O2 production using p-tyramine as substrate at 100 uM preincubated for 15 mins by Amplex Red reagent based fluorimetric method; details: bti-tn-5b1-4, 100 µM
Summary of the method: (§1)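 Microsomal enzyme in 0.05 M sodium phosphate, pH 7.4. The enzyme amount was adjusted so that controls oxidize 165 pmol p-tyramine/min. Drug and enzyme were preincubated for 15 min at 37 °C. Final 200 µM Amplex Red and 1 U/mL HRP were then added. Resorufin fluorescence (ex 545/em 590 nm) was read linearly over 15 min at 37 °C. Background without enzyme was subtracted, and drug interference was checked with Amplex Red alone.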

[5] = target: T2, Amine oxidase [flavin-containing] B; test: Inhibition of human recombinant MAO-B expressed in baculovirus-infected BTI-TN-5B1-4 cell microsomes assessed as decrease in H2O2 production using p-tyramine as substrate at 1 mM preincubated for 15 mins by Amplex Red reagent based fluorimetric method; details: bti-tn-5b1-4, 1000 µM; summary of the method: as §1

SMILES | pIC50 [1] | pIC50 [2] | Ratio IC50 [3] | inhibition (INH) [4] | inhibition (INH) [5]
C[C@@H]1CC/C(=N\Nc2nc(-c3ccc(F)cc3F)cs2)C1 | 4.88 | 8.30 | 2580 |  | 
C[C@@H]1CC/C(=N/Nc2nc(-c3ccc(F)cc3F)cs2)C1 | 4.86 | 8.54 | 4740 |  | 
C[C@@H]1CCC(=NNc2nc(-c3ccc(F)cc3F)cs2)C1 | 4.81 | 8.27 | 2920 |  | 
CC1CCC/C1=N\Nc1nc(-c2ccc([N+](=O)[O-])cc2)cs1 (mixture of isomers) | 4.72 | 8.08 | 2310 |  | 
CC1CC/C(=N\Nc2nc(-c3ccc([N+](=O)[O-])cc3)cs2)C1 (mixture of isomers) |  | 6.43 | > 266 | Not Active | 
CC1CC/C(=N\Nc2nc(-c3ccc(C#N)cc3)cs2)C1 (mixture of isomers) | 4.96 | 6.64 | 49 |  | 
CC1CC/C(=N\Nc2nc(-c3ccc(F)cc3F)cs2)C1 (mixture of isomers) | 4.77 | 8.03 | 1810 |  | 
O=C1Nc2ccccc2C1=O [ISATIN] |  |  |  | Not Active | 
O=C(NCCN1CCOCC1)c1ccc(Cl)cc1 [MOCLOBEMIDE] |  |  |  |  | Not Active
